Compound activity from PubChem.
CSN deneddyl inh: blocks human CSN-mediated cullin deneddylation | Q92905 | Purified CSN, SCF-Nedd8-OG deneddylation, fluorescence polarization | inhibition, % at 12.5 µM | 0.38% of 360,000 active;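 active means pattern-corrected inhibition above about 35%, with an unprinted fluorescence ratio check between 0.5 and 1.5, limit read from the data, passing the limit was not always enough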;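 further: 0% = enzyme with substrate and 100% = substrate without enzyme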
Target sequence (Q92905 whole entry, looked up, one chain of several): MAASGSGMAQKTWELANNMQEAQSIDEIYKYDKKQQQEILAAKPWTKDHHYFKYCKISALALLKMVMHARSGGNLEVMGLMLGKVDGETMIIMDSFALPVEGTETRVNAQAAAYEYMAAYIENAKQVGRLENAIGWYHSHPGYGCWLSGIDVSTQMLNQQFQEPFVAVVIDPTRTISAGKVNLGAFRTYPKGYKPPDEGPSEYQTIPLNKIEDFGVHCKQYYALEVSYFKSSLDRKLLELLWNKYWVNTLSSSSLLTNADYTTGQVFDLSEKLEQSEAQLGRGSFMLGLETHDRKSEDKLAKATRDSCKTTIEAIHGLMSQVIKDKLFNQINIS
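Detection – fluorescence polarization · System – HEK293T-derived human Csn5 enzyme · Controls – substrate-only high control, full reaction low control · Timing – 90 min, room temperature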
ARFGAP1 inh: inhibits rat ARF GTPase activating protein 1 | Q62848 | Arfgap1-stimulated ARF1 GTP hydrolysis, GDP FP detection | inhibition, % at 16.5 µM | 0.26% of 360,000 active;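 active means inhibition above a per-plate limit, mean inhibition of low control wells plus 3 SD, cut at about 25% in these data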;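 further: 0% = DMSO wells with enzyme and 100% = wells lacking Arfgap1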
Target sequence (Q62848 1-136 limits assumed): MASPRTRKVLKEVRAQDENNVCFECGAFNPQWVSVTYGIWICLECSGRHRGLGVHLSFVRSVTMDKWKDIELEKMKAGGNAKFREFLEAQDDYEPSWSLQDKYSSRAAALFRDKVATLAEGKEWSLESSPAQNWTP
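Material: truncated rat Arfgap1 GAP domain; Incubation: compound-enzyme preincubation 20 min, reaction 120 min, detection 60 min, 25 °C; Read-out: percent inhibition of Arfgap1-stimulated GTP hydrolysis; Technique: FP, GDP Alexa 633 tracer displaced from anti-GDP antibody, 620/688 nm; Controls: No-Arfgap1 wells (100%) versus DMSO full-reaction wells (0%); Replication: single well per compound.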
HNF4A DNA FP: change in binding of human HNF4 alpha to DNA. P41235. HNF4a-FITC DNA binding, fluorescence polarization, 1 h. activity change, % at 10 µM. 0.3% of 360,000 active; in the data active means activity change above about 30%, passing the limit was not always enough
ASAP1 inh: blocks human ASAP1-stimulated Arf1 GTP hydrolysis; AID 624377; GDP FP detection; inhibition, % at 16.5 µM; 0.19% of 360,000 active; Q9ULH1; in the data active means inhibition above about 25%;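 further: 0% = vehicle with enzyme and substrate and 100% = no enzyme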
ASAP1 inh confirm: ASAP1 inhibition confirmed; shares compounds with ASAP1 inh; ASAP1-stimulated Arf1 GTPase, GDP fluorescence polarization; inhibition, % at 16.5 µM; 37% of 620 active;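 active means mean inhibition over triplicates exceeds the hit threshold derived for the earlier primary screening run, cut at about 25% in these data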
* hit, by the source's call; x = no result shown. Only some compounds are listed: those with a hit (about 0.95% of all), similar ones and a draw of the others.

SMILES | CSN deneddyl inh | ARFGAP1 inh | HNF4A DNA FP | ASAP1 inh | ASAP1 inh confirm
COc1ccc(/C=N/NC(=O)CN(C2=NS(=O)(=O)c3ccccc32)c2ccccc2)cc1 | -5 | -8 | 3 | -9 | x
COn1c(SC2CCCCC2)nc2ccccc2c1=O | 5 | -9 | 2 | 74* | -3
CCc1ccc(N=Nc2ccc(O)c3[nH]cnc23)cc1 | 21 | -7 | 42* | 6 | x
Cc1ccc(NC(=O)CN2C(=O)S/C(=C\c3cc(Cl)c(OCC(=O)O)c(Cl)c3)C2=O)cc1 | 15 | 37* | -6 | 65* | 75*
COc1ccc(N=C2Sc3ccccc3[C@@H]3C[C@H]4[C@H](CON4C)CN23)c(OC)c1 | x | -4 | x | 0 | x
COc1cc([N+](=O)[O-])ccc1-c1ccc(/C=N/NC(=O)OC(C)(C)C)o1 | 5 | 10 | 20 | -12 | x
COc1ccccc1CCC(=O)Nc1ccc(C)cc1Cl | -3 | -8 | 4 | 6 | x
CCOC(=O)C1=C(C)OC2(O)c3ccccc3C(=O)C12O (stereo not drawn) | 4 | 17 | 1 | 47* | 17
O=C(O)C1CCN(S(=O)(=O)c2cccc3nonc23)CC1 | -3 | -5 | -2 | -14 | x
CN(C)CCCNc1nc2cc(-c3ccc(F)cc3)sc2c(=O)n1C | -2 | 1 | 1 | 1 | x
Cc1ccc(-c2nnc(N(C)C(=O)c3cccnc3)s2)cn1 | -2 | 1 | -1 | 26* | 9
CCOC(=O)c1ccc(Nc2nc(C)cc(C)n2)cc1 | 2 | 2 | 3 | 0 | x
Cc1ccc(S(=O)(=O)c2c(N)n(CCC(C)C)c3nc4ccccc4nc23)cc1 | 29 | 10 | -1 | 25* | 2
COc1ccccc1NC(=O)COC(=O)c1[nH]c(=O)[nH]c(=O)c1N | -2 | 10 | 0 | 9 | x
O=C(Nc1ccc2oc(=O)ccc2c1)c1ccc(-c2cccc(Cl)c2)o1 | 11 | -1 | 1 | 24 | x
CC(=O)C1C(c2ccc(C)cc2)c2c(n[nH]c2C)CC1(C)O (stereo not drawn) | -2 | -10 | -1 | 43* | 1
Nc1[nH]c(C(=O)c2ccccc2)c(-c2ccc3c(c2)OCO3)c1C(=O)NCCc1c[nH]c2ccccc12 | x | -1 | x | -9 | x
O=C(CSc1nnc2scc(-c3ccccc3)n12)Nc1nsc(-c2ccc(Cl)cc2)n1 | 47* | -1 | -7 | 6 | x
CC[n+]1c(/C=C/C=C/N(C(C)=O)c2ccccc2)sc2ccccc21 | -86 | 23 | -42 | 45* | 44*
NC(=S)NN=C1c2cc(OCCN3CCOCC3)ccc2-c2ccc(OCCN3CCOCC3)cc21 | 1 | 5 | 1 | 25* | 22
O=C1C(O)=C(O)C(=O)c2ccccc21 | 6 | 4 | -3 | 30* | 10
CCOC(=O)/C=C1/N(C)c2ccccc2C1(C)C | 5 | -5 | -1 | -6 | x
C[C@H](O)[C@@H]1C(=O)N2CCc3c([nH]c4c(-c5ccc6c(c5)OCO6)cccc34)[C@@H]2C[C@@H]1N(C)C(=O)Nc1ccccc1 | x | -3 | x | 29* | 20
Cc1onc(-c2c(F)cccc2Cl)c1C(=O)Oc1ccccc1 | -3 | -2 | 4 | 0 | x
Cc1ccc(NC2=C(N3CCOCC3)C(=O)c3ccccc3C2=O)cc1 | 5 | 24 | -2 | 36* | 1
SMILES | CSN deneddyl inh | ARFGAP1 inh | HNF4A DNA FP | ASAP1 inh | ASAP1 inh confirm
COc1cccc(-c2ccc3c(c2)O[C@H](CN(C)C(=O)c2ccccc2F)[C@H](C)CN([C@H](C)CO)S3(=O)=O)c1 | -8 | -11 | 0 | 25* | 4
O=C(Nc1ccc(OC(F)(F)F)cc1)N1CCN(c2ccnc3cc(Cl)ccc23)CC1 | -1 | 11 | 4 | 25* | 9
Cc1ccc(NC(=O)CSc2nc(=O)n3cc(C)ccc3n2)c(C)c1 | -2 | 0 | -1 | 6 | x
Cc1ccc(C=NNC(=O)c2cc(-c3cccnc3)nc3ccccc23)o1 | 6 | 3 | 0 | 25* | 10
O=Cc1cn(-c2ccccc2)nc1-c1cc2c(ccc3ccccc32)oc1=O | 8 | 6 | 1 | 11 | x
COc1ccccc1-c1ccc2c(c1)[C@@H]1C[C@H]3[C@@H](CN1CC2)[C@H](C)ON3C | x | 11 | x | -8 | x
COc1ccc(C(=O)Nc2ccc(OCC(F)(F)C(F)F)c(C(F)(F)F)c2)cc1OC | 0 | -3 | -1 | 26* | 26*
COc1ccc(NS(=O)(=O)c2ccc(NC(=S)NC(=O)C(C)C)cc2)cc1 | 3 | 2 | 3 | 31* | 11
CCOC(=O)C1=C(CSc2nc(-c3ccccc3)ccc2C#N)OC(N)=C(C#N)C1c1ccccc1 (stereo not drawn) | 39* | 5 | 39* | 27* | 16
COC(=O)c1cc2c(c3c4cc(C)ccc4n(S(=O)(=O)c4ccc(OC)cc4)c13)C(=O)N(C)C2 | x | 21 | x | 1 | x
COc1ccc(N=Nc2ccc(O)c3ncccc23)cc1 | 4 | -3 | -11 | -2 | x
O=C(NN=C1CCCCCC1)c1cc2ccccc2cc1O | -1 | -9 | -6 | 0 | x
COc1ccc(NC(=O)c2ccc(-c3ccccc3C(F)(F)F)o2)cc1 | -1 | 11 | 5 | 26* | 11
O=C(c1n[nH]c(=O)c2ccccc12)N1CCN(S(=O)(=O)c2ccccc2Cl)CC1 | -1 | -1 | -1 | 25* | 1
Cc1cc(N2CCCC2)ccc1NC(=O)COc1ccccc1 | 6 | 15 | 14 | 6 | x
COCCN(CC(=O)Nc1cccc(C)c1C)C(=O)c1ccc(S(=O)(=O)N2CCOCC2)cc1 | -4 | 6 | 3 | -9 | x
CN(c1ccc(NC(=O)CCc2cn(Cc3ccc(Br)cc3)c3ccccc23)cc1)c1ccccn1 | x | 15 | x | 5 | x
Cc1ccc(SCC(=O)NC2CC2)cc1 | -8 | -3 | -2 | 27* | 0
O=C(N/N=C/c1ccc(Br)s1)c1ccc([N+](=O)[O-])cc1 | 19 | 12 | 3 | 36* | 97*
CCc1ccc(/C=C2\Oc3cc(OC(=O)N4CCOCC4)ccc3C2=O)cc1 | -13 | -12 | -3 | -7 | x
COC(=O)c1cccc(Nc2nc(-c3ccncc3)nc3ccccc23)c1 | 3 | 0 | 30 | 28* | 57*
Cc1ccc(-n2nnnc2SCc2nc3sc(C)c(C)c3c(=O)[nH]2)cc1 | 17 | -5 | 30 | 9 | x
O=C(Cc1c[nH]c2ccccc12)Nc1ccc(Nc2cccnc2)c(-c2ccc(-c3ccccc3)cc2F)c1 | x | 14 | x | 16 | x
CC(=O)N(C)c1ccc(NC(=O)Nc2ccc(C)c(C)c2)cc1 | 1 | 0 | -2 | 27* | 6
CNC(=O)C(=O)Nc1ccc2c(c1)N(S(=O)(=O)c1cccs1)CCC2 | 1 | 2 | -2 | 29* | 5
Cn1c(=O)c2c(c3ccccc31)OC(C)(C)C=C2 | x | 3 | x | 1 | x
CNc1nc(NCC2CCCCC2)c2sccc2n1 | -1 | 9 | -1 | -1 | x
O=C1NC(=S)NC1=Cc1ccc2c(c1)CCC2 | 3 | -4 | 39* | 16 | x
